BaF3 tox – parental Ba/F3 cell viability inhibition, counter-screen for JAK2V617F inhibitor project, murine pro-B, CellTiter-Glo luminescence; CellTiter-Glo ATP luminescence; inhibition, % at 5.6 µM; actives 1.1% (n = 220,000); AID 1486, 2009;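 active = inhibition above a per-campaign cutoff, the mean inhibition of all tested compounds plus 3 SD, cut at about 27% in these data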;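 note: 0% = DMSO wells and 100% = JAK Inhibitor I control wells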
Ba/F3 V617F tox – reduced viability of JAK2V617F-dependent Ba/F3 cells, primary screen, JAK2V617F inhibitor project, cell-based, Ba/F3 EpoR-JAK2V617F, luminescence | ATP luminescence | inhibition, % at 5.6 µM | actives 1.1% (n = 220,000) | AID 1446, 2008;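 active = inhibition above the campaign mean plus 3 SD over all tested compounds, cut at about 24% in these data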;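 note: cytokine-independent growth of Ba/F3 cells driven by EpoR plus mutant JAK2; 0% = DMSO-treated cells and 100% = JAK inhibitor I control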
APP 5UTR inh – inhibitors of APP translation via 5'UTR reporter, primary screen, APP 5'UTR luciferase, SH-SY5Y cells; SH-SY5Y APP 5'UTR-luciferase reporter, luminescence; inhibition, % at 2 µM; actives 0.82% (n = 190,000); AID 1285, 2008;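 active = inhibition above a set limit, derived from the sample mean plus 3 SD, cut at about 45% in these data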
MT stabilize HCS – microtubule stabilizers in HeLa cells, primary screen, imaging, high-content imaging; HeLa tubulin immunostaining HCS, 24 h; share of cells brighter than vehicle mean+2SD; actives 0.83% (n = 200,000); AID 2205, 2009; % tubulin-high responders, % at 10 µM;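 active = plate Z-score above 3 for both tubulin-high and condensed-nucleus cell shares, with cell loss under 80%, at 10 µM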;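 note: anti alpha tubulin signal scored within the nucleus-defined area of each cell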
bCat nuc transl – modulators of beta-catenin nuclear translocation, primary screen, imaging, HeLa cells, immunofluorescence, high-content; nuclear translocation activity, % at 5 µM; actives 0.3% (n = 190,000); AID 1665, 2009;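 active = nuclear translocation activity above 50% at 5 µM, with a well cell count of 50 or more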;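 note: per-cell ratio of nuclear to cytoplasmic median beta-catenin stain intensity; plate controls were DMSO negative control for no effect and GSK-3 inhibitor IX positive control for full effect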
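Test system: human HeLa cells, endogenous beta-catenin. Times: 24 h compound exposure, 37°C. Measured by: beta-catenin immunofluorescence imaging with DAPI.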
IEC-6 tox – cytotoxicity in IEC-6 intestinal epithelial cells, primary screen, cytotoxicity control for KLF5 inhibitor project, cell-based, luminescence; IEC-6 cytotoxicity, luminescence viability; inhibition, % at 5 µM; actives 0.78% (n = 290,000);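 note: 0% = plate median of test compound wells and 100% = cytotoxic reference compound wells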
BaF3 parental 2 – parental Ba/F3 cell viability inhibition, counter-screen for JAK2V617F inhibitor project, murine pro-B, CellTiter-Glo luminescence; shares compounds with Ba/F3 V617F tox; cells kept alive by added IL-3; inhibition, % at 5.6 µM; actives 31% (n = 580);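 active = cell growth inhibition above the hit limit set in the earlier mutant JAK2 cell screen, cut at about 27% in these data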;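 note: plate controls were DMSO-treated cells for no effect and JAK Inhibitor I control wells for full effect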
JAK2V617F conf – viability loss in Ba/F3 EpoR-JAK2V617F cells, confirmation, JAK2V617F inhibitor project, cell-based, luminescence, triplicate; shares compounds with Ba/F3 V617F tox; CellTiter-Glo luminescence; inhibition, % at 5.6 µM; actives 66% (n = 580);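 active = mean inhibition above the hit cutoff derived in the earlier primary screen, cut at about 25% in these data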;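 note: 0% = DMSO-treated cells and 100% = JAK inhibitor I control wells; higher means lower luminescence from reduced cell ATP and viability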
IEC-6 cytotox cf – cytotoxic compounds in IEC-6 epithelial cells, confirmation, cytotoxicity control, cell-based, luminescence | inhibition, % at 5 µM | shares compounds with IEC-6 tox | IEC-6 rat intestinal epithelial viability | actives 63% (n = 1,900);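 note: 0% = vehicle and 100% = reference cytotoxic drug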
Starred values were filed as active, the others as inactive; . = no result shown; ! = not active in a repeat. The list is not random: actives were taken first. Their share in the collection is about 2.2%. Cut-off read from the data, not from the text of the source, unless noted: active = inhibition above about 22%; inactive = the rest.

SMILES	BaF3 tox	Ba/F3 V617F tox	APP 5UTR inh	MT stabilize HCS	bCat nuc transl	IEC-6 tox	others
CCCCCSc1cc(OC)c(CCN)cc1OC	10	8	55*	19	-1	12
CCOC(=O)N1CCC(NC(=O)CCc2nc(C3=CCN(C)CC3)no2)CC1	-1	-3	-16	6	1	-9
O=c1c2ccccc2nc(-c2ccco2)n1-c1ccncc1	0	-6	-2	2	-2	4
C/C(=C\c1ccc(N(C)C)cc1)[N+](=O)[O-]	-1	32*	32	3	0	-3	BaF3 parental 2=-3;JAK2V617F conf=74*
COc1cc2c(cc1/C=C/[N+](=O)[O-])OCO2	-5	10	23	4	-3	42*	IEC-6 cytotox cf=17
COc1ccc(/C=N\N=C(N)N)cc1	0	1	-7	4	2	2
C[C@H]1CCC[C@@H](O)CCC/C=C/c2cc(O)cc(O)c2C(=O)O1	4	3	3	5	-9	4
COc1ccc(-[n+]2c(-c3ccccc3)cc(-c3ccc(C)cc3)cc2-c2ccccc2)cc1	.	.	.	.	.	66*	IEC-6 cytotox cf=65*
c1ccc(-n2ccnc2)cc1	.	.	.	.	.	3
COc1cc2c(c(OC)c1OC)-c1ccc(O)c(=O)cc1C(NC(C)=O)CC2 (stereo not drawn)	.	.	.	.	.	94*	IEC-6 cytotox cf=83*
c1cncc(C2Nc3cccc4cccc(c34)N2)c1	2	2	.	.	0	38*!	IEC-6 cytotox cf=16
CN1/C(=C\C=C2C(=O)NC(=O)NC2=O)C(C)(C)c2ccccc21	6	5	-13	6	.	6
COC(=O)C(O)(c1ccc(N(C)C)cc1)C(F)(F)F (stereo not drawn)	9	-1	4	1	0	-3
CC(C)CCn1c(=O)c(C(=O)NCc2ccco2)c(O)c2ccccc21	-1	1	.	.	0	2
FC(F)(F)c1cccc(N2CCNCC2)c1	-3	-2	.	.	-2	-4
CCn1nc(-c2ccccc2)nc2c(=O)n(C)c(=O)nc1-2	-1	9	4	3	0	99*	IEC-6 cytotox cf=60*
O=C(Cn1ccc2ccccc2c1=O)NCC(=O)N1CCC2(CC1)OCCO2	2	-2	0	2	0	6
COc1cc(O)cc2c1C(=O)O[C@@H](C)CCCC(=O)CCCCC2	.	.	.	.	.	-6
CCOc1cc2c(cc1OCC)-n1cccc1C(c1ccc(C(C)C)cc1)NC2 (stereo not drawn)	.	.	.	.	.	13
COc1ccc(CCNCc2ccc(C)s2)cc1OC	8	4	-17	4	-1	4
CC[N+]12CCC(CC1)C(=C(c1ccccc1)c1ccccc1)C2	29*	9	-6	5	-2	-1
Cc1c(OC(=O)N(C)C)ccc2c1O/C(=C\c1ccco1)C2=O	.	.	.	.	.	-5
O=C(O)c1[nH]c(=O)[nH]c(=O)c1F	5	64*	.	.	-3	-1	BaF3 parental 2=20;JAK2V617F conf=67*
N=Cc1c(O)n(-c2ccccc2)c(=O)n(-c2ccccc2)c1=O	4	-2	.	.	1	-3
Cc1ccsc1C(=O)C1CCCN(CCO)C1 (stereo not drawn)	0	-5	-26	2	-3	5
SMILES	BaF3 tox	Ba/F3 V617F tox	APP 5UTR inh	MT stabilize HCS	bCat nuc transl	IEC-6 tox	others
CC1(C)C[C@H]2C=C(C=O)[C@]3(C=O)C[C@]3(C)[C@H]2C1	6	63*	96*	4	5	1	BaF3 parental 2=103*;JAK2V617F conf=100*
C=CC(C)C(C(=O)c1ccccc1)N(C)C (stereo not drawn)	31*	27*	-8	5	-3	11
CC(=O)OC1CCC2(/C=N/O)C(=CCC3C4CCC(=O)C4(C)CCC32)C1 (stereo not drawn)	.	.	.	.	.	-6
Cc1nc2c(=O)n(C)c(=O)nc-2n(C)n1	101*	99*	6	2	0	102*	IEC-6 cytotox cf=96*
c1ccc2[nH]c(CCNC3CCCCC3)nc2c1	1	49*	-2	2	-6	-6	BaF3 parental 2=-1;JAK2V617F conf=-2
CC(=O)O[C@@]12CO[C@@H]1C[C@H](O)[C@@]1(C)C(=O)[C@H](O)C3=C(C)[C@@H](OC(=O)[C@H](O)[C@@H](NC(=O)c4ccccc4)c4ccccc4)C[C@@](O)([C@@H](OC(=O)c4ccccc4)C12)C3(C)C (stereo partly drawn)	.	.	.	.	.	92*	IEC-6 cytotox cf=71*
CC(C)[C@]12O[C@H]1[C@@H]1O[C@]13[C@]1(O[C@H]1C[C@H]1C4=C(CC[C@@]13C)C(=O)OC4)[C@@H]2O	105*	99*	.	.	30	97*
O=C(O)c1cccc2nc3ccccc3nc12	7	1	2	6	-1	40*	IEC-6 cytotox cf=16
COc1ccc(-c2nc3ccccc3c(=O)n2-c2nccs2)cc1	0	-2	10	3	-2	5
CC1CCC/C=C/C2CC(O)CC2C(O)/C=C/C(=O)O1 (stereo not drawn)	0	62*	94*	35	.	101*	BaF3 parental 2=103*;JAK2V617F conf=67*;IEC-6 cytotox cf=100*
CCOc1ccccc1CN1CCCC(C(=O)c2cc(F)ccc2F)C1 (stereo not drawn)	.	.	.	.	.	7
CN(C)c1ccc(/C=C/[N+](=O)[O-])cc1	7	1	-15	2	0	-9
O=C(Nc1ccccc1)N1CCC2(CC1)OCCO2	6	30*	-17	3	-2	0	BaF3 parental 2=-7;JAK2V617F conf=-10
CCc1ccccc1NC(=O)CNCc1ccccc1	1	-3	-2	2	0	-9
COc1ccc(NC(=O)c2cn(CCC#N)nc2-c2cccc([N+](=O)[O-])c2)cc1	-2	4	.	.	0	5
CNc1cc(Cl)c2nonc2c1[N+](=O)[O-]	79*	50*	84*	4	-4	93*	IEC-6 cytotox cf=37*
C[C@H]1CCC/C=C/C2C[C@H](O)CC2[C@H](O)/C=C/C(=O)O1 (stereo partly drawn)	6	38*	91*	23	31	99*	BaF3 parental 2=107*;JAK2V617F conf=78*;IEC-6 cytotox cf=102*
O=C(NC(=C(Cl)Cl)P(=O)(c1ccccc1)c1ccccc1)c1ccccc1	5	1	-8	3	1	-4
